ChEMBL document CHEMBL4765483 (J Med Chem, 2021)
Activity calls are given as the source filed them. The calls are words filed in the database; no cut-off is given here.

Key:
[1] = target: T1, Adenosine receptor A2b (Homo sapiens, UniProt P29275); assay: Antagonist activity at human A2B receptor
T1 sequence (P29275 whole entry): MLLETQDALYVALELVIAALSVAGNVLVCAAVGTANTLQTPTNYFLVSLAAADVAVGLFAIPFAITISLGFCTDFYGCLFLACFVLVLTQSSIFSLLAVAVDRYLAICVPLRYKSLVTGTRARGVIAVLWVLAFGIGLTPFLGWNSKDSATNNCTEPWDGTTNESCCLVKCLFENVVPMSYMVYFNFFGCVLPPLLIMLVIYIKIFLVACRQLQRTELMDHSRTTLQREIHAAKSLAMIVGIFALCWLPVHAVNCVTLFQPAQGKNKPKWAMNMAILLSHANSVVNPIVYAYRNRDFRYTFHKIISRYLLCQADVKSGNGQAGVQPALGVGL

[2] = target: T2, CYP2D6 (Homo sapiens, UniProt P10635); assay: Inhibition of CYP2D6 (unknown origin) expressed in insect cell microsomes at 1 uM by fluorescence based assay relative to control; format: ADME, Microsome; settings: recombinant CYP2D6 expressed in insect cell microsomes
Outline: (§1)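 cDNA-expressed P450 in insect cell microsomes; cofactor mix of KH2PO4 buffer, 1.3 mM NADP, 3.3 mM MgCl2, 3.3 mM glucose-6-phosphate, 0.4 U/mL G6PDH. Preincubated 5 min at 37 °C, started with prewarmed enzyme/substrate mix, stopped at an isoform-specific time. Fluorescence read; percentage inhibition at 1 and 10 μM; mean of n = 3.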

[3] = target: T3, CYP3A4 (Homo sapiens, UniProt P08684); assay: Inhibition of CYP3A4 (unknown origin) expressed in insect cell microsomes at 1 uM in presence of BFC substrate by fluorescence based assay relative to control; format: ADME, Microsome; settings: recombinant CYP3A4 expressed in insect cell microsomes, probe BFC; outline: as §1
[4] = system: PC-3; assay: Toxicity in human PC-3 cells assessed as effect on cell growth at 10 to 100 uM by MTT assay; format: cell-based; settings: pc-3, 100 µM, dose 10-100 µM
Outline: (§2)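 Prostate cancer cells cultured in RPMI 1640 with 10% FBS, penicillin and streptomycin at 37 °C, 5% CO2; tested at 10 and 100 μM by MTT assay with cisplatin as control.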

[5] = system: PC-3; assay: Antimetastatic activity in human PC-3 cells assessed as effect on cell shape at Ki level incubated for 72 hrs by confocal laser scanning microscopy; format: functional, cell-based
[6] = target: T3, CYP3A4; assay: Inhibition of CYP3A4 (unknown origin) expressed in insect cell microsomes at 10 uM in presence of DBF substrate by fluorescence based assay relative to control; format: ADME, Microsome; settings: recombinant CYP3A4 expressed in insect cell microsomes, probe DBF; outline: as §1
[7] = system: PC-3; assay: Antimetastatic activity in human PC-3 cells assessed as induction of actin skeleton reorganization at Ki level incubated for 72 hrs by confocal laser scanning microscopy; format: functional, cell-based
[8] = target: T3, CYP3A4; assay: Inhibition of CYP3A4 (unknown origin) expressed in insect cell microsomes at 10 uM in presence of BFC substrate by fluorescence based assay relative to control; format: ADME, Microsome; settings: recombinant CYP3A4 expressed in insect cell microsomes, probe BFC; outline: as §1
[9] = Stability in human liver microsomes in NADP incubated up to 60 mins by UPLC-MS/MS analysis; format: ADME, Microsome; settings: read-out: Stabilty
Outline: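 Human microsomes at 37 °C in 50 mM phosphate buffer pH 7.4 with 3 mM MgCl2, 1 mM NADP, 10 mM glucose-6-phosphate, 1 U/mL G6PDH. Samples at 0, 10, 20, 40, 60 min quenched into cold acetonitrile with 0.5% formic acid, centrifuged; supernatant analysed by UPLC–MS/MS on C18 column.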

[10] = system: LNCaP; assay: Toxicity in human LNCaP cells assessed as effect on cell growth at 10 to 100 uM by MTT assay; format: cell-based; settings: dose 10-100 µM; outline: as §2
[11] = system: LNCaP; assay: Antimigratory activity in human LNCaP cells assessed as reduction in cell migration at Ki level incubated for 72 hrs by crystal violet staining based confocal microscopy; format: functional
Outline: (§3)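 Transwell migration, 8.0 μm pore polycarbonate membrane; 10⁵ cells seeded in serum-free medium in upper chamber, complete medium with 10% FBS below. Cells kept in RPMI 1640, 10% FBS. Migration scored after 72 h without or with treatment; migrated cells fixed in 4% paraformaldehyde, crystal violet stained, counted in five random fields; at least three chambers from three experiments.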

[12] = system: DU-145; assay: Toxicity in human DU-145 cells assessed as effect on cell growth at 10 to 100 uM by MTT assay; format: cell-based; settings: du-145, 100 µM, dose 10-100 µM; outline: as §2
[13] = system: PC-3; assay: Antimigratory activity in human PC-3 cells assessed as reduction in cell migration at Ki level incubated for 72 hrs by crystal violet staining based confocal microscopy; format: functional; parameters: scale not given: the % may be the effect or the level left; outline: as §3
[14] = target: T2, CYP2D6; assay: Inhibition of CYP2D6 (unknown origin) expressed in insect cell microsomes at 10 uM by fluorescence based assay relative to control; format: ADME, Microsome; settings: recombinant CYP2D6 expressed in insect cell microsomes; outline: as §1
[15] = target: T3, CYP3A4; assay: Inhibition of CYP3A4 (unknown origin) expressed in insect cell microsomes at 1 uM in presence of DBF substrate by fluorescence based assay relative to control; format: ADME, Microsome; settings: recombinant CYP3A4 expressed in insect cell microsomes, probe DBF; outline: as §1
[16] = system: DU-145; assay: Antimigratory activity in human DU-145 cells assessed as reduction in cell migration at Ki level incubated for 72 hrs by crystal violet staining based confocal microscopy; format: functional; outline: as §3
[17] = target: T4, Adenosine receptor A3 (Homo sapiens) (UniProt P0DMS8); assay: Displacement of [3H]NECA from adenosine A3 receptor expressed in human HeLa cell membranes at 1 uM incubated for 180 mins by scintillation counting method; settings: Cell membrane
T4 sequence (whole entry): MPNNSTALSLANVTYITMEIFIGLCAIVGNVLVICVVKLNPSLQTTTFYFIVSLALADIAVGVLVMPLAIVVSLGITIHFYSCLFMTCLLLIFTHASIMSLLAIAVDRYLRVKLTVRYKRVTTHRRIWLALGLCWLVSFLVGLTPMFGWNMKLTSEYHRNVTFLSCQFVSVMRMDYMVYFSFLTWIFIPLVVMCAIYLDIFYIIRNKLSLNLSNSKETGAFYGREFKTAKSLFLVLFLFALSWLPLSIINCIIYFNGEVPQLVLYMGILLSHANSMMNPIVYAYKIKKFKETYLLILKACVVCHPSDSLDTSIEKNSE
Outline: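 hA3AR in HeLa membranes (3 pmol/mg protein) with 10 nM [3H]NECA (KD 8.7 nM); nonspecific binding with 100 μM R-PIA; incubated 180 min at 25 °C, washed, filtered, radioactivity counted.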

T3 sequence (P08684 whole entry): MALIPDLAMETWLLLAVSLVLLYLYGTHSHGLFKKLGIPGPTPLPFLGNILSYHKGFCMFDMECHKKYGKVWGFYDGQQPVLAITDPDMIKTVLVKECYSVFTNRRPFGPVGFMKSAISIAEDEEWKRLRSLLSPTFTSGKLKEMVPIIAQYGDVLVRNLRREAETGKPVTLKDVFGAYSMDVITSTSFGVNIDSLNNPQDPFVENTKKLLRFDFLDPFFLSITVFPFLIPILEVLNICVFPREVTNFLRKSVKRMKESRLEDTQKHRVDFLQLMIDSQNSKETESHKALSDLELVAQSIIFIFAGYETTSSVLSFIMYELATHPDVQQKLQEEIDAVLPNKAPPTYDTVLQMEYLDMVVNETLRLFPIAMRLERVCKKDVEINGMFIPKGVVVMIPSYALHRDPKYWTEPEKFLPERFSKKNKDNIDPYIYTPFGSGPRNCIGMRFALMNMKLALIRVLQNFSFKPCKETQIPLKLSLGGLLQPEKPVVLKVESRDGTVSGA
T2 sequence (P10635 whole entry, canonical isoform): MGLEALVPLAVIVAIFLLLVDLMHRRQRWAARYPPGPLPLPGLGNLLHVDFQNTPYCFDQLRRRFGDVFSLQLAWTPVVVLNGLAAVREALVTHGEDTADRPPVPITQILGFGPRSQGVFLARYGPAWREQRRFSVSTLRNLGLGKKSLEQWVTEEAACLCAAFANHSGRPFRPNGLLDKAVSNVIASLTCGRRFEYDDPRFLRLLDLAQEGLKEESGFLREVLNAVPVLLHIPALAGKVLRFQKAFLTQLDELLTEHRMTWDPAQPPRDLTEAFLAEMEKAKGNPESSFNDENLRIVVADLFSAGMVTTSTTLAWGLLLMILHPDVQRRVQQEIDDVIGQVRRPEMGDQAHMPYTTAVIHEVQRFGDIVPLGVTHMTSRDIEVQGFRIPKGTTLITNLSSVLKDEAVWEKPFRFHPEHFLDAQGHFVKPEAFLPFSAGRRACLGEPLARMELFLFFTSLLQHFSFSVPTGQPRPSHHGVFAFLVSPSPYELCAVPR

| Ki [1] [nM] | inhibition at 1 µM [2] [%] | inhibition at 1 µM [3] [%] | inhibition at 10 µM [6] [%] | inhibition at 10 µM [8] [%] | remaining at 1 h [9] [%] | inhibition at 10 µM [14] [%] | inhibition at 1 µM [15] [%] | inhibition [17] [%] | Structure (SMILES) | Activity [4] | Activity [5] | Activity [7] | Activity [10] | Activity [11] | Activity [12] | Activity [13] [%] | Activity [16] |
| --- | --- | --- | --- | --- | --- | --- | --- | --- | --- | --- | --- | --- | --- | --- | --- | --- | --- |
| 6 |  |  |  |  |  |  |  |  | CCCn1c(=O)[nH]c2nc(-c3cnn(Cc4cccc(C(F)(F)F)c4)c3)[nH]c2c1=O |  |  |  |  |  |  |  |  |
|  | 15 | 15 | 12 | 44 | 65 | 22 | 4 |  | CCOC(=O)C1=C(C)NC(=O)NC1c1ccsc1 (racemic) | Non-Toxic | Active | Active | Non-Toxic | Active | Non-Toxic | 35 | Active |
|  | 15 | 1 | 1 | 13 | 77 | 12 | 3 | 1 | CC1=C(C(=O)OC(C)C)C(c2ccco2)NC(=S)N1 (racemic) | Non-Toxic | Active | Active | Non-Toxic | Active | Non-Toxic | 50 | Active |
